Source: ChEMBL document CHEMBL2177040, “Down-regulation of the human VEGF gene expression by perylene monoimide derivatives” (Bioorg Med Chem Lett, 2012)
The source made the active and inactive calls. The calls are words filed in the database; no cut-off is given here.

Key:
[1] = tested on: A549; assay: Downregulation of GAPDH mRNA expression in human A549 cells at 0.75 to 6 uM after 24 hrs by semi-quantitative RT-PCR analysis; type: functional, cell-based
Method in brief: (§1)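 A549 cells (3.0 × 10^5) treated 24 h at graded compound concentrations; RNA reverse-transcribed and GAPDH cDNA amplified by gene-specific PCR at a cycle number chosen for linear signal, with band intensity by semi-quantitative gel read-out.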

[2] = tested on: A549; assay: Downregulation of Max mRNA expression in human A549 cells at 0.75 to 6 uM after 24 hrs by semi-quantitative RT-PCR analysis; type: functional, cell-based
[3] = tested on: A549; assay: Downregulation of COX2 mRNA expression in human A549 cells at 0.75 to 6 uM after 24 hrs by semi-quantitative RT-PCR analysis; type: functional, cell-based
[4] = tested on: Nucleic Acid; assay: Binding affinity to c-Myc quadruplex DNA in human A549 cells assessed as downregulation of c-Myc mRNA expression after 24 hrs by semi-quantitative RT-PCR analysis; type: cell-based
[5] = tested on: Nucleic Acid; assay: Binding affinity to VEGF quadruplex DNA in human A549 cells assessed as downregulation of VEGF mRNA expression after 24 hrs by semi-quantitative RT-PCR analysis; type: cell-based
Method in brief: (§2)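 A549 cells (3.0 × 10^5) exposed to a range of compound concentrations for 24 h; total RNA reverse-transcribed and cDNA amplified with gene-specific primers at a cycle number chosen per gene for linear signal. VEGF bands quantified by densitometry, normalized to GAPDH; three separate experiments.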

[6] = tested on: Nucleic Acid; assay: Binding affinity to Bcl2 quadruplex DNA in human A549 cells assessed as downregulation of Bcl2 mRNA expression in human A549 cells after 24 hrs by semi-quantitative RT-PCR analysis; type: cell-based
[7] = tested on: Nucleic Acid; assay: Binding affinity to VEGF quadruplex DNA in human A549 cells assessed as downregulation of VEGF protein level at 0.2 to 2.8 uM after 24 hrs by Western blot analysis; type: cell-based
Method in brief: (§3)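 A549 cells (3.0 × 10^5) exposed to a range of compound concentrations for 24 h. Lysate proteins separated by SDS-PAGE and blotted with rabbit polyclonal VEGF antibody, then HRP-conjugated goat anti-rabbit IgG. Top concentrations chosen from cytotoxicity data.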

[8] = tested on: Nucleic Acid; assay: Binding affinity to VEGF quadruplex DNA in human A549 cells assessed as downregulation of VEGF protein level at 3.1 to 50 uM after 24 hrs by Western blot analysis; type: cell-based; method in brief: as §3
[9] = tested on: Nucleic Acid; assay: Binding affinity to VEGF quadruplex DNA in human A549 cells assessed as downregulation of VEGF121 mRNA expression after 24 hrs by semi-quantitative RT-PCR analysis; type: cell-based; method in brief: as §2
[10] = tested on: Nucleic Acid; assay: Binding affinity to VEGF quadruplex DNA in human A549 cells assessed as downregulation of VEGF165 mRNA expression after 24 hrs by semi-quantitative RT-PCR analysis; type: cell-based; method in brief: as §2
[11] = tested on: A549; assay: Cytotoxicity against human A549 cells assessed as cell viability after 72 hrs by SRB assay; type: functional, cell-based; conditions: A549, 72 h
Method in brief: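 Sulforhodamine B colorimetric assay on A549 cells. IC50 derived from the concentration versus percent growth inhibition curve. Mean ± standard deviation of three independent experiments, each in triplicate.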

[12] = Solubility of the compound in Tris-HCl buffer at 40 uM at pH 7.4 after 1 to 72 hrs by spectroscopic analysis in presence of salmon sperm DNA duplex; type: physicochemical; conditions: pH 7.4, 40 µM
Method in brief: (§4)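 Visible absorbance spectra of compound (40 µM) in 10 mM Tris-HCl pH 7.4 with 100 mM KCl, without DNA, with preformed VEGF quadruplex (20 µM V32G), or with salmon sperm duplex DNA matched in absorbance to the quadruplex; recorded at 0, 8 and 72 h incubation.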

[13] = Solubility of the compound in Tris-HCl buffer at 40 uM at pH 7.4 after 1 to 72 hrs by spectroscopic analysis in presence of VEGF quadruplex; type: physicochemical; conditions: pH 7.4, 40 µM; method in brief: as §4
[14] = Solubility of the compound in Tris-HCl buffer at 40 uM at pH 7.4 after 1 to 72 hrs by spectroscopic analysis in absence of DNA; type: physicochemical; conditions: pH 7.4, 40 µM
Method in brief: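 Compound at 40 µM in 10 mM Tris-HCl pH 7.4 with 100 mM KCl, without DNA. Visible absorbance spectra recorded at 0, 8 and 72 h.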

[15] = tested on: Nucleic Acid; assay: Binding affinity to VEGF V32G-G-quadruplex DNA at 1 to 32 uM after 10 hrs by polyacrylamide electrophoresis; type: nucleic-acid assay
Method in brief: (§5)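 Duplex/G-quadruplex competition: FAM-labelled G-rich strand V32G (2 µM) plus complementary C-rich strand (2 µM) with twofold-diluted compound in Tris-HCl pH 7.4, 100 mM KCl; denatured 95 °C 5 min, slow-cooled to 55 °C and held 10 h, then rapidly cooled to 4 °C. Products resolved on 16% native PAGE containing 50 mM KCl (4 °C, 350 V, 10 h); duplex vs monomeric quadruplex bands imaged.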

[16] = tested on: Nucleic Acid; assay: Binding affinity to VEGF VT-66-G-quadruplex DNA after 30 mins by DNA polymerase stop assay; type: nucleic-acid assay
Method in brief: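 Polymerase stop: compound (twofold dilution) with template VT-66 (100 nM) and FAM-labelled primer P16 (100 nM) in 10 mM Tris-HCl pH 7.4, denatured 95 °C 5 min, slow-cooled to 37 °C. Extension started with dNTPs, 3 mM MgCl2 and Klenow fragment (1 unit), 37 °C 30 min. Resolved on 12% denaturing PAGE; stopped/(stopped+full-length) ratio plotted against concentration.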

[17] = tested on: Nucleic Acid; assay: Binding affinity to VEGF quadruplex DNA in human A549 cells assessed as downregulation of VEGF165 mRNA expression at 50 uM after 24 hrs by semi-quantitative RT-PCR analysis; type: cell-based
Method in brief: (§6)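 A549 cells (3.0 × 10^5) treated 24 h. Total RNA extracted and reverse-transcribed; cDNA amplified with gene-specific primers, with cycle number set so that product intensity tracks cDNA amount. Both VEGF bands quantified by scan densitometry and normalised to GAPDH; three separate experiments.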

[18] = tested on: Nucleic Acid; assay: Binding affinity to VEGF quadruplex DNA in human A549 cells assessed as downregulation of VEGF121 mRNA expression at 50 uM after 24 hrs by semi-quantitative RT-PCR analysis; type: cell-based; method in brief: as §6
[19] = tested on: Nucleic Acid; assay: Binding affinity to VEGF V32G-double stranded DNA at 1 to 32 uM after 10 hrs by polyacrylamide electrophoresis; type: nucleic-acid assay
Method in brief: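 FAM-labeled VEGF G-rich strand (V32G, 2 µM) plus complementary C-rich strand (2 µM) with twofold-diluted compound in Tris-HCl pH 7.4, 100 mM KCl. Denatured 95 °C 5 min, slow-cooled to 55 °C, held 10 h, then rapidly cooled to 4 °C. Separated on 16% native PAGE with 50 mM KCl (4 °C, 350 V, 10 h); duplex vs monomeric quadruplex bands imaged.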

[20] = Inhibition of DNA polymerase at > 1 uM
Method in brief: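 Klenow polymerase stop assay. Template VT-66 (100 nM) and FAM-primer P16 (100 nM) with twofold-diluted compound in 10 mM Tris-HCl pH 7.4, denatured 95 °C 5 min, slow-cooled to 37 °C. Extension started with dNTPs, 3 mM MgCl2 and Klenow fragment (1 unit), 37 °C 30 min. Products on 12% denaturing PAGE; stopped/total extended ratio plotted.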

[21] = tested on: Nucleic Acid; assay: Binding affinity to VEGF quadruplex DNA in human MCF7 cells assessed as downregulation of VEGF mRNA expression at 0.75 to 6 uM after 24 hrs by semi-quantitative RT-PCR analysis; type: cell-based
[22] = tested on: Nucleic Acid; assay: Binding affinity to VEGF quadruplex DNA in human HeLa cells assessed as downregulation of VEGF mRNA expression at 0.75 to 6 uM after 24 hrs by semi-quantitative RT-PCR analysis; type: cell-based
[23] = tested on: Nucleic Acid; assay: Binding affinity to VEGF quadruplex DNA in human HCT15 cells assessed as downregulation of VEGF mRNA expression at 0.75 to 6 uM after 24 hrs by semi-quantitative RT-PCR analysis; type: cell-based; conditions: HCT-15
[24] = tested on: Nucleic Acid; assay: Binding affinity to VEGF quadruplex DNA in human A549 cells assessed as downregulation of VEGF protein level after 24 hrs by Western blot analysis; type: cell-based
Method in brief: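 A549 cells (3.0 × 10^5) treated with a range of compound concentrations for 24 h; lysate proteins separated by SDS-PAGE and blotted with rabbit polyclonal anti-VEGF, detected with HRP-conjugated goat anti-rabbit IgG.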

[25] = tested on: HeLa; assay: Cytotoxicity against human HeLa cells assessed as cell viability after 72 hrs by SRB assay; type: functional, cell-based
[26] = tested on: MCF7; assay: Cytotoxicity against human MCF7 cells assessed as cell viability after 72 hrs by SRB assay; type: functional, cell-based; conditions: MCF7, 72 h
[27] = tested on: HCT-15; assay: Cytotoxicity against human HCT15 cells assessed as cell viability after 72 hrs by SRB assay; type: functional, cell-based; conditions: HCT-15, 72 h
[28] = tested on: Nucleic Acid; assay: Binding affinity to VEGF quadruplex DNA at 40 uM after 1 to 72 hrs by spectroscopic analysis; type: nucleic-acid assay; method in brief: as §4
[29] = Solubility of the compound in Tris-HCl buffer at 40 uM at pH 7.4 after 72 hrs by spectroscopic analysis in absence of DNA; type: physicochemical; conditions: pH 7.4, 72 h; method in brief: as §4
[30] = tested on: Nucleic Acid; assay: Binding affinity to VEGF V32G-G-quadruplex DNA after 10 hrs by polyacrylamide electrophoresis; type: nucleic-acid assay; method in brief: as §5
[31] = tested on: A549; assay: Downregulation of GAPDH mRNA expression in human A549 cells at 3 to 24 uM after 24 hrs by semi-quantitative RT-PCR analysis; type: functional, cell-based; method in brief: as §1
[32] = tested on: A549; assay: Downregulation of Max mRNA expression in human A549 cells at 3 to 24 uM after 24 hrs by semi-quantitative RT-PCR analysis; type: functional, cell-based
[33] = tested on: A549; assay: Downregulation of COX2 mRNA expression in human A549 cells at 3 to 24 uM after 24 hrs by semi-quantitative RT-PCR analysis; type: functional, cell-based

SMILES	Activity [1]	Activity [2]	Activity [3]	Activity [4]	Activity [5]	Activity [6]	Activity [7]	Activity [8]	Activity [9]	Activity [10]	IC50 [11] [µM]	solubility [12]	solubility [13]	solubility [14]	Activity [15]	Activity [16]	Activity [24]	Activity [28]	other results
CC[N+](C)(CC)CCN1C(=O)c2ccc3c4cccc5cccc(c6ccc(c2c36)C1=O)c54.Cc1ccc(S(=O)(=O)[O-])cc1	inactive	inactive	inactive	Dose-dependent effect	Dose-dependent effect	Dose-dependent effect	inactive	inactive	Dose-dependent effect	Dose-dependent effect	3.2	soluble	soluble	Insoluble	Active	Dose-dependent effect	–	–	–
C[n+]1ccc(-c2c3nc(c(-c4cc[n+](C)cc4)c4ccc([nH]4)c(-c4cc[n+](C)cc4)c4ccc([nH]4)c(-c4cc[n+](C)cc4)c4nc2C=C4)C=C3)cc1 [TMPYP4]	–	–	–	–	–	–	inactive	inactive	–	–	43.1	–	–	–	–	Dose-dependent effect	–	–	Activity [17]: inactive; Activity [18]: inactive; Activity [19]: Active; inhibition [20]: Active
CCN(CC)CCN1C(=O)c2ccc3c4cccc5c(N6CCNCC6)ccc(c6ccc(c2c36)C1=O)c54	inactive	inactive	inactive	Dose-dependent effect	Dose-dependent effect	Dose-dependent effect	–	–	Dose-dependent effect	Dose-dependent effect	4	soluble	soluble	–	–	Dose-dependent effect	Dose-dependent effect	inactive	Activity [21]: Active; Activity [22]: Active; Activity [23]: Active; IC50 [25]: 3 µM; IC50 [26]: 5.5 µM; IC50 [27]: 4.7 µM; solubility [29]: soluble; Activity [30]: Active
O=C1c2ccc3c4ccc5c6c(ccc(c7ccc(c2c37)C(=O)N1CCN1CCCCC1)c64)C(=O)N(CCN1CCCCC1)C5=O	–	–	–	Dose-dependent effect	Dose-dependent effect	Dose-dependent effect	–	–	Dose-dependent effect	Dose-dependent effect	52.4	soluble	soluble	Insoluble	Active	Dose-dependent effect	Dose-dependent effect	Active	Activity [31]: inactive; Activity [32]: inactive; Activity [33]: inactive
